# Reference: ChEMBL document CHEMBL3244395, “Antimycotic imidazoles. 2. Synthesis and antifungal properties of esters of 1-[2-hydroxy(mercapto)-2-phenylethyl]-1H-imidazoles” (J Med Chem, 1978)
# Calls of active or inactive are those of the source. The rule behind the calls is not given here.
# Tests used:
# Epidermophyton floccosum = assay: Antifungal activity against Epidermophyton floccosum assessed as lowest concentration required for total inhibition broth dilution assay; type: functional; conditions: read-out: MIC100
# Outline: (§1)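 Broth dilution against dermatophytes, C. albicans ATCC 10231 and 14053, and C. neoformans. The end point is the lowest concentration with total inhibition. "<" marks the lowest level tested, and ">" marks partial growth at that dilution.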
# Candida albicans [1] = assay: Antifungal activity against Candida albicans ATCC 10231 assessed as lowest concentration required for total inhibition by broth dilution assay; type: functional; conditions: read-out: MIC100; outline: as §1
# Cryptococcus neoformans = assay: Antifungal activity against Cryptococcus neoformans assessed as lowest concentration required for total inhibition by broth dilution assay; type: functional; conditions: read-out: MIC100; outline: as §1
# Nannizzia gypsea = assay: Antifungal activity against Microsporum gypseum assessed as lowest concentration required for total inhibition broth dilution assay; type: functional; conditions: read-out: MIC100; outline: as §1
# Candida albicans [2] = assay: Antifungal activity against Candida albicans ATCC 14053 assessed as lowest concentration required for total inhibition by broth dilution assay; type: functional; conditions: read-out: MIC100; outline: as §1
# [3] = test system: Trichophyton mentagrophytes; assay: Antifungal activity against Trichophyton mentagrophytes assessed as lowest concentration required for total inhibition broth dilution assay; type: functional; conditions: read-out: MIC100; outline: as §1
# [4] = Lipophilic-hydrophilic balance, Rm of the compound assessed as change in compound Rm to miconazole Rm by reverse-phase TLC method; type: physicochemical; conditions: silicone oil-impregnated silica gel, MeCN-H2O-AcOH
# Pasteurella multocida = assay: Antibacterial activity against Pasteurella multocida ATCC 19427 assessed as lowest concentration required for total inhibition by broth microdilution assay; type: functional; conditions: for MIC: read-out: MIC100
# Outline: (§2)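 Broth microdilution against the listed ATCC […] strains. The value is the lowest concentration giving total inhibition. "<" marks the lowest level tested, and ">" marks partial growth at that dilution.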
# Staphylococcus aureus = assay: Antibacterial activity against Staphylococcus aureus ATCC 12600 assessed as lowest concentration required for total inhibition by broth microdilution assay; type: functional; conditions: for MIC: read-out: MIC100; outline: as §2
# Enterococcus faecalis = assay: Antibacterial activity against Streptococcus faecalis ATCC 14506 assessed as lowest concentration required for total inhibition by broth microdilution assay; type: functional; conditions: for MIC: read-out: MIC100; outline: as §2
# Cutibacterium acnes = assay: Antibacterial activity against Corynebacterium acnes ATCC 11828 assessed as lowest concentration required for total inhibition by broth microdilution assay; type: functional; conditions: for MIC: read-out: MIC100; outline: as §2
# [5] = test system: Erysipelothrix rhusiopathiae; assay: Antibacterial activity against Erysipelothrix insidiosa ATCC 19414 assessed as lowest concentration required for total inhibition by broth microdilution assay; type: functional; conditions: for MIC: read-out: MIC100; outline: as §2
# Candida albicans [6] = assay: Antifungal activity against Candida albicans in mouse vaginal infection model compound applied intravaginally as 2% formulation in an aqueous propylene glycol cream for 4 days bid; type: functional, organism-based; conditions: Vagina
# Outline: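 Mice with vaginal C. albicans infection, following Wildfeuer's method. The compound was applied intravaginally as a 2% formulation in an aqueous propylene glycol cream, twice daily for 4 days. Read-out was animals cured over total number infected.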
Molecule,MIC (Epidermophyton floccosum) [µg/mL],MIC (Candida albicans [1]) [µg/mL],MIC (Cryptococcus neoformans) [µg/mL],MIC (Nannizzia gypsea) [µg/mL],MIC (Candida albicans [2]) [µg/mL],MIC [3] [µg/mL],deltaRm [4],MIC (Pasteurella multocida) [µg/mL],MIC (Staphylococcus aureus) [µg/mL],MIC (Enterococcus faecalis) [µg/mL],MIC (Cutibacterium acnes) [µg/mL],MIC [5] [µg/mL],Activity (Candida albicans [6]),MIC100 (Pasteurella multocida) [µg/mL],MIC100 (Staphylococcus aureus) [µg/mL],MIC100 (Enterococcus faecalis) [µg/mL],MIC100 (Cutibacterium acnes) [µg/mL],MIC100 [5] [µg/mL]
CC(C)COC(=S)SC(Cn1ccnc1)c1ccc(Cl)cc1Cl.O=[N+]([O-])O (stereo unspecified),< 0.1,30,< 0.3,3,10,3,0.17,,,,,,,,,,,
Cc1ccc(C(=O)SC(Cn2ccnc2)c2ccc(Cl)cc2Cl)cc1.O=[N+]([O-])O (stereo unspecified),< 0.1,10,< 1,30,10,10,-0.09,,,,,,,,,,,
O=C(Sc1ccccc1)SC(Cn1ccnc1)c1ccc(Cl)cc1Cl.O=[N+]([O-])O (stereo unspecified),< 0.1,100,< 1,3,100,10,-0.02,3,10,30,> 100,100,,,,,,
CC(C)(C)c1ccc(C(=O)OC(Cn2ccnc2)c2ccc(Cl)cc2Cl)cc1.O=C(O)C(=O)O (stereo unspecified),1,10,3,10,10,10,0.16,,,,,,,,,,,
CCCCCCCCOC(=O)SC(Cn1ccnc1)c1ccc(Cl)cc1Cl.O=[N+]([O-])O (stereo unspecified),< 0.1,> 300,< 1,30,> 300,10,0.82,1,1,30,100,10,,,,,,
CCCCOC(=O)SC(Cn1ccnc1)c1ccc(Cl)cc1Cl.O=[N+]([O-])O (stereo unspecified),< 0.1,30,< 0.3,30,30,10,-0.14,,,,,,,,,,,
CCCCOC(=S)SC(Cn1ccnc1)c1ccc(Cl)cc1Cl.O=[N+]([O-])O (stereo unspecified),< 0.1,30,1,3,10,3,0.19,,,,,,Active,,,,,
CC(=O)SC(Cn1ccnc1)c1ccc(Cl)cc1Cl.O=[N+]([O-])O (stereo unspecified),1,300,10,100,300,100,,,,,,,,,,,,
CC(C)OC(=S)SC(Cn1ccnc1)c1ccc(Cl)cc1Cl.O=[N+]([O-])O (stereo unspecified),< 0.1,100,< 0.3,10,30,10,-0.14,,,,,,,,,,,
O=C(/C=C/c1ccccc1)SC(Cn1ccnc1)c1ccc(Cl)cc1Cl.O=[N+]([O-])O (stereo unspecified),< 0.1,10,< 1,30,10,10,-0.08,,,,,,,,,,,
O=C(Cc1ccc(Cl)cc1)OC(Cn1ccnc1)c1ccc(Cl)cc1Cl.O=[N+]([O-])O (stereo unspecified),< 0.1,100,3,100,100,30,-0.41,,,,,,,,,,,
O=C(SC(Cn1ccnc1)c1ccc(Cl)cc1Cl)c1ccccc1Cl.O=[N+]([O-])O (stereo unspecified),< 0.1,30,< 1,10,30,10,-0.35,1,10,30,> 100,100,,,,,,
O=C(OC(Cn1ccnc1)c1ccc(Cl)cc1Cl)c1ccc(Cl)cc1Cl.O=[N+]([O-])O (stereo unspecified),< 0.1,300,3,30,300,30,-0.24,,,,,,,,,,,
CC(C)(C)SC(=O)SC(Cn1ccnc1)c1ccc(Cl)cc1Cl.O=[N+]([O-])O (stereo unspecified),< 0.1,30,3,10,30,3,0.05,1,3,10,100,100,,,,,,
CCCCCCCCOC(=O)OC(Cn1ccnc1)c1ccc(Cl)cc1Cl.O=[N+]([O-])O (stereo unspecified),< 0.1,300,3,10,30,10,0.4,,,,,,,,,,,
O=C(/C=C/c1ccc(Cl)cc1)OC(Cn1ccnc1)c1ccc(Cl)cc1Cl.O=[N+]([O-])O (stereo unspecified),< 0.1,> 300,< 1,10,> 300,10,,,,,,,,,,,,

Molecule,MIC (Epidermophyton floccosum) [µg/mL],MIC (Candida albicans [1]) [µg/mL],MIC (Cryptococcus neoformans) [µg/mL],MIC (Nannizzia gypsea) [µg/mL],MIC (Candida albicans [2]) [µg/mL],MIC [3] [µg/mL],deltaRm [4],MIC (Pasteurella multocida) [µg/mL],MIC (Staphylococcus aureus) [µg/mL],MIC (Enterococcus faecalis) [µg/mL],MIC (Cutibacterium acnes) [µg/mL],MIC [5] [µg/mL],Activity (Candida albicans [6]),MIC100 (Pasteurella multocida) [µg/mL],MIC100 (Staphylococcus aureus) [µg/mL],MIC100 (Enterococcus faecalis) [µg/mL],MIC100 (Cutibacterium acnes) [µg/mL],MIC100 [5] [µg/mL]
CCCCCC(=O)SC(Cn1ccnc1)c1ccc(Cl)cc1Cl.O=[N+]([O-])O (stereo unspecified),< 0.1,100,1,30,30,30,-0.05,,,,,,inactive,,,,,
CCCCCOC(=S)SC(Cn1ccnc1)c1ccc(Cl)cc1Cl.O=[N+]([O-])O (stereo unspecified),< 0.1,3,< 1,3,3,3,0.37,1,3,10,> 100,100,,,,,,
CCCCCOC(=S)SC(Cn1ccnc1)c1ccc(Cl)cc1.O=C(O)C(=O)O (stereo unspecified),0.3,30,3,3,30,10,0.22,,,,,,,,,,,
CCCCCCCCCCCC(=O)OC(Cn1ccnc1)c1ccc(Cl)cc1Cl.O=[N+]([O-])O (stereo unspecified),1,> 300,< 1,> 100,> 300,> 100,1.1,1,10,100,> 100,10,,,,,,
CCCOC(=S)SC(Cn1ccnc1)c1ccc(Cl)cc1Cl.O=[N+]([O-])O (stereo unspecified),< 0.1,100,< 0.3,10,30,10,-0.03,,,,,,Active,,,,,
CCCCCCCC(=O)OC(Cn1ccnc1)c1ccc(Cl)cc1Cl.O=[N+]([O-])O (stereo unspecified),< 0.1,30,< 1,10,30,10,0.1,,,,,,inactive,,,,,
O=[N+]([O-])O.S=C(OC1CCCCC1)SC(Cn1ccnc1)c1ccc(Cl)cc1Cl (stereo unspecified),< 0.1,3,< 1,3,3,3,0.43,,,,,,,,,,,
O=C(Cc1ccc(Cl)cc1)SC(Cn1ccnc1)c1ccc(Cl)cc1Cl.O=[N+]([O-])O (stereo unspecified),< 0.1,100,< 1,> 30,100,30,,,,,,,,,,,,
CCCCCCC(=O)OC(Cn1ccnc1)c1ccc(Cl)cc1Cl.O=[N+]([O-])O (stereo unspecified),< 0.1,100,3,30,100,30,-0.16,,,,,,,,,,,
CCCCCCCCOC(=S)SC(Cn1ccnc1)c1ccc(Cl)cc1Cl.O=[N+]([O-])O (stereo unspecified),1,100,< 1,30,100,30,1.23,1,> 100,1,100,30,,,,,,
O=C(Cc1ccc(F)cc1)SC(Cn1ccnc1)c1ccc(Cl)cc1Cl.O=[N+]([O-])O (stereo unspecified),< 0.1,100,< 1,30,100,30,,,,,,,,,,,,
O=C(O)C(=O)O.S=C(OCc1ccccc1)SC(Cn1ccnc1)c1ccc(Cl)cc1Cl (stereo unspecified),< 0.1,30,< 0.3,10,10,1,-0.21,,,,,,,,,,,
CCCCCCOC(=O)OC(Cn1ccnc1)c1ccc(Cl)cc1Cl.O=[N+]([O-])O (stereo unspecified),< 0.3,100,30,30,100,30,-0.17,,,,,,,,,,,
GENTAMICIN,,,,,,,,,,,,,,< 0.1,1,30,1,30
CCCSC(=O)OC(Cn1ccnc1)c1ccc(Cl)cc1Cl.O=C(O)C(=O)O (stereo unspecified),< 0.1,300,3,30,300,30,,,,,,,,,,,,
O=C(Cc1ccccc1)SC(Cn1ccnc1)c1ccc(Cl)cc1Cl.O=[N+]([O-])O (stereo unspecified),< 0.1,100,< 1,30,100,30,-0.43,,,,,,,,,,,
